Measured values: ChEMBL document CHEMBL3120154, “2-[N-Alkyl(R-phenyl)-aminomethyl]-3-phenyl-7-trifluoromethylquinoxalines as anticancer agents inhibitors of folate enzymes” (Eur J Med Chem, 2014)

Tests used:
Format in all cases: functional
[1] = system: A549; assay: Cytotoxicity against human A549 cells at 10^-8 M after 48 hrs by SRB assay; conditions: A549, 48 h, read-out: GI
[2] = system: NCI-H23; assay: Cytotoxicity against human NCI-H23 cells at 10^-7 M after 48 hrs by SRB assay; conditions: NCI-H23, 48 h, read-out: GI
[3] = system: MOLT-4; assay: Cytotoxicity against human MOLT4 cells at 10^-8 M after 48 hrs by SRB assay; conditions: MOLT-4, 48 h, read-out: GI
[4] = system: HCC 2998; assay: Cytotoxicity against human HCC2998 cells at 10^-5 M after 48 hrs by SRB assay; conditions: HCC 2998, 48 h, read-out: GI
[5] = Cytotoxicity against human EKVX cells at 10^-8 M after 48 hrs by SRB assay; conditions: read-out: GI
[6] = system: NCI-H460; assay: Cytotoxicity against human NCI-H460 cells at 10^-7 M after 48 hrs by SRB assay; conditions: NCI-H460, 48 h, read-out: GI
[7] = system: SNB-19; assay: Cytotoxicity against human SNB19 cells at 10^-8 M after 48 hrs by SRB assay; conditions: SNB-19, 48 h, read-out: GI
[8] = system: SR; assay: Cytotoxicity against human SR cells at 10^-5 M after 48 hrs by SRB assay; conditions: read-out: GI
[9] = system: SR; assay: Cytotoxicity against human SR cells at 10^-4 M after 48 hrs by SRB assay; conditions: read-out: GI
[10] = Cytotoxicity against human UACC257 cells at 10^-8 M after 48 hrs by SRB assay; conditions: UACC-257, 48 h, read-out: GI
[11] = Cytotoxicity against human UACC257 cells after 48 hrs by SRB assay; conditions: UACC-257, 48 h
[12] = system: HL-60(TB); assay: Cytotoxicity against human HL-60(TB) cells at 10^-7 M after 48 hrs by SRB assay; conditions: HL-60, 48 h, read-out: GI
In short: (§1)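 NCI 60-human-tumour-cell-line screen run over a 5-log dose range (100, 10, 1, 0.1 and 0.01 µM). Cells were exposed to drug for 48 h. Growth was estimated by sulforhodamine B protein staining. Values are percent growth inhibition at each concentration, relative to untreated control cells.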

[13] = system: SK-OV-3; assay: Cytotoxicity against human SKOV3 cells at 10^-7 M after 48 hrs by SRB assay; conditions: SK-OV-3, 48 h, read-out: GI
[14] = system: K562; assay: Cytotoxicity against human K562 cells at 10^-5 M after 48 hrs by SRB assay; conditions: K562, 48 h, read-out: GI
[15] = system: CCRF-CEM; assay: Cytotoxicity against human CCRF-CEM cells at 10^-8 M after 48 hrs by SRB assay; conditions: read-out: GI
[16] = system: PC-3; assay: Cytotoxicity against human PC3 cells at 10^-8 M after 48 hrs by SRB assay; conditions: PC-3, 48 h, read-out: GI
[17] = system: CAKI-1; assay: Cytotoxicity against human Caki1 cells at 10^-8 M after 48 hrs by SRB assay; conditions: CAKI-1, 48 h, read-out: GI
[18] = system: SF-295; assay: Cytotoxicity against human SF295 cells at 10^-5 M after 48 hrs by SRB assay; conditions: SF-295, 48 h, read-out: GI
[19] = system: HL-60(TB); assay: Cytotoxicity against human HL-60(TB) cells at 10^-8 M after 48 hrs by SRB assay; conditions: HL-60, 48 h, read-out: GI; in short: as §1
[20] = system: NCI-H322M; assay: Cytotoxicity against human NCI-H322M cells at 10^-7 M after 48 hrs by SRB assay; conditions: read-out: GI
[21] = system: NCI-H23; assay: Cytotoxicity against human NCI-H23 cells at 10^-8 M after 48 hrs by SRB assay; conditions: NCI-H23, 48 h, read-out: GI
[22] = system: DU-145; assay: Cytotoxicity against human DU145 cells at 10^-8 M after 48 hrs by SRB assay; conditions: DU-145, 48 h, read-out: GI
[23] = system: SF-268; assay: Cytotoxicity against human SF268 cells at 10^-7 M after 48 hrs by SRB assay; conditions: SF-268, 48 h, read-out: GI
[24] = system: OVCAR-8; assay: Cytotoxicity against human OVCAR8 cells after 48 hrs by SRB assay; conditions: OVCAR-8, 48 h
[25] = system: PC-3; assay: Cytotoxicity against human PC3 cells at 10^-7 M after 48 hrs by SRB assay; conditions: PC-3, 48 h, read-out: GI
[26] = system: LOX IMVI; assay: Cytotoxicity against human LOXIMVI cells at 10^-8 M after 48 hrs by SRB assay; conditions: read-out: GI
[27] = system: MCF7; assay: Cytotoxicity against human MCF7 cells at 10^-8 M after 48 hrs by SRB assay; conditions: MCF7, 48 h, read-out: GI
[28] = system: SK-MEL-2; assay: Cytotoxicity against human SK-MEL-2 cells at 10^-7 M after 48 hrs by SRB assay; conditions: SK-MEL-2, 48 h, read-out: GI
[29] = system: MCF7; assay: Cytotoxicity against human MCF7 cells at 10^-7 M after 48 hrs by SRB assay; conditions: MCF7, 48 h, read-out: GI
[30] = system: SK-OV-3; assay: Cytotoxicity against human SKOV3 cells at 10^-8 M after 48 hrs by SRB assay; conditions: SK-OV-3, 48 h, read-out: GI
[31] = Cytotoxicity against human OVCAR4 cells at 10^-8 M after 48 hrs by SRB assay; conditions: OVCAR-4, 48 h, read-out: GI
[32] = system: K562; assay: Cytotoxicity against human K562 cells at 10^-6 M after 48 hrs by SRB assay; conditions: K562, 48 h, read-out: GI
[33] = Cytotoxicity against human UO31 cells at 10^-8 M after 48 hrs by SRB assay; conditions: UO-31, 48 h, read-out: GI
[34] = system: 786-0; assay: Cytotoxicity against human 786-0 cells at 10^-7 M after 48 hrs by SRB assay; conditions: 786-0, 48 h, read-out: GI
[35] = system: HOP-92; assay: Cytotoxicity against human HOP92 cells at 10^-7 M after 48 hrs by SRB assay; conditions: HOP-92, 48 h, read-out: GI
[36] = system: HCC 2998; assay: Cytotoxicity against human HCC2998 cells at 10^-7 M after 48 hrs by SRB assay; conditions: HCC 2998, 48 h, read-out: GI
[37] = Cytotoxicity against human UO31 cells at 10^-6 M after 48 hrs by SRB assay; conditions: UO-31, 48 h, read-out: GI
[38] = system: HOP-62; assay: Cytotoxicity against human HOP62 cells at 10^-7 M after 48 hrs by SRB assay; conditions: HOP-62, 48 h, read-out: GI
[39] = system: SK-MEL-2; assay: Cytotoxicity against human SK-MEL-2 cells at 10^-8 M after 48 hrs by SRB assay; conditions: SK-MEL-2, 48 h, read-out: GI
[40] = system: SF-268; assay: Cytotoxicity against human SF268 cells at 10^-8 M after 48 hrs by SRB assay; conditions: SF-268, 48 h, read-out: GI
[41] = system: T47D; assay: Cytotoxicity against human T47D cells at 10^-7 M after 48 hrs by SRB assay; conditions: read-out: GI
[42] = system: RXF 393; assay: Cytotoxicity against human RXF393 cells after 48 hrs by SRB assay; conditions: RXF 393, 48 h

Work on `CCN(Cc1nc2cc(C(F)(F)F)ccc2nc1-c1ccccc1)c1ccc(OC)c(OC)c1` yielded an inhibition of growth at 0.01 µM [1] of 19%, an inhibition of growth at 0.1 µM [2] of under 40% and an inhibition of growth at 0.01 µM [3] of under 40%. The inhibition of growth at 10 µM [4] was 15%, the inhibition of growth at 0.01 µM [5] was under 40% and the inhibition of growth at 0.1 µM [6] was under 40%. The inhibition of growth at 0.01 µM [7] was under 40%, the inhibition of growth at 10 µM [8] was 56% and the inhibition of growth at 100 µM [9] was 145%. It also gave an inhibition of growth at 0.01 µM [10] of 39%, a GI50 [11] of 25.1 nM and an inhibition of growth at 0.1 µM [12] of under 40%. It also gave an inhibition of growth at 0.1 µM [13] of under 40%, an inhibition of growth at 10 µM [14] of 62% and an inhibition of growth at 0.01 µM [15] of under 40%. It also gave an inhibition of growth at 0.01 µM [16] of under 40%, an inhibition of growth at 0.01 µM [17] of under 40% and an inhibition of growth at 10 µM [18] of 18%. For the same compound, the inhibition of growth at 0.01 µM [19] was under 40%, the inhibition of growth at 0.1 µM [20] was under 40% and the inhibition of growth at 0.01 µM [21] was under 40%. The inhibition of growth at 0.01 µM [22] was under 40%, the inhibition of growth at 0.1 µM [23] was under 40% and the GI50 [24] was 1510 nM. It also gave an inhibition of growth at 0.1 µM [25] of under 40%, an inhibition of growth at 0.01 µM [26] of under 40% and an inhibition of growth at 0.01 µM [27] of under 40%. For the same compound, the inhibition of growth at 0.1 µM [28] was under 40%, the inhibition of growth at 0.1 µM [29] was under 40% and the inhibition of growth at 0.01 µM [30] was under 40%. For the same compound, the inhibition of growth at 0.01 µM [31] was under 40%, the inhibition of growth at 1 µM [32] was under 40% and the inhibition of growth at 0.01 µM [33] was under 40%. For the same compound, the inhibition of growth at 0.1 µM [34] was under 40%, the inhibition of growth at 0.1 µM [35] was under 40% and the inhibition of growth at 0.1 µM [36] was under 40%. For the same compound, the inhibition of growth at 1 µM [37] was under 40%, the inhibition of growth at 0.1 µM [38] was under 40% and the inhibition of growth at 0.01 µM [39] was under 40%. The inhibition of growth at 0.01 µM [40] was under 40%, the inhibition of growth at 0.1 µM [41] was under 40% and the GI50 [42] was 309 nM.
